# These entries were drawn from the full list.
# PGC1a Ac signal: compounds raising PGC1a acetylation signal, primary screen, PGC1a modulator project, cell-based, U2OS, AlphaScreen, signal-increasing mode; AID 651723, 2012; activation, % at 15.6 µM; 0.21% of 350,000 active; overnight;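 active = every replicate reaching activation of at least 50%, whatever the mean replicate activation; inconclusive = replicates that disagree or another doubt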;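 note: hits raise the AlphaScreen acetylation signal above neutral controls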
#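 Test system: U2OS cells expressing flag-PGC1a plus GCN5; Amount: 7000 U2OS cells per well; Compound: single test concentration per compound; Incubation: compound overnight at 37 °C, each detection step 1 h RT; Signal: AlphaScreen lysate read.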
# G6PC hep suppr: suppressors of forskolin-stimulated G6PC mRNA, dose response, PGC-1a acetylation activator project, cell-based, hepatocytes, RT-qPCR, cherry-picked samples. shares compounds with PGC1a Ac signal. 240 tested, under 10 active. G6PC suppression (normalized activity, % of positive control; higher = more suppression), % at 26 µM. primary mouse hepatocytes;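 active = dose curves showing G6PC suppression whose half-maximal dose is at most twice the top valid dose; inconclusive = flat curves with moderate negative activity, or unreliable fits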;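 note: G6PC expression relative to GAPDH housekeeping gene as delta delta Ct; 0% = median of neutral control wells and 100% = median of positive control wells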
# Hep PCK1 suppr: suppression of PCK1 mRNA in primary hepatocytes, dose response, PGC-1a acetylation activator project, cell-based, primary mouse hepatocytes, RT-qPCR, cherry-pick | shares compounds with PGC1a Ac signal | forskolin-stimulated | PCK1 expression decrease, unspecified at 26 µM | 230 tested, under 10 active;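 active = compounds lowering PCK1 expression whose fitted half-maximal concentration is at most twice the top tested dose; inconclusive = flat fit with moderate opposite-direction effect, or poor fit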;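 note: values are delta delta Ct of PCK1 relative to GAPDH; higher delta delta Ct means lower PCK1 expression so positive values indicate hits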
# Hep PGC-1a down: suppression of PGC-1a mRNA in primary hepatocytes, dose response, PGC-1a acetylation activator project, cell-based, primary mouse hepatocytes, RT-qPCR, cherry-pick; shares compounds with PGC1a Ac signal; PGC-1a mRNA qPCR, forskolin; top dose 26 µM; max activity (PGC-1a expression decrease), %; 240 tested, under 10 active; AID 743467, 2014;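 active = compound lowering PGC-1a expression with fitted half-maximal concentration at most twice its top tested dose; inconclusive = flat curve with moderate opposite-direction effect, or poor fit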;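 note: 0% = neutral control wells median and 100% = positive control wells median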
# * marks the source's active call; other numbers are inactive results; u = inconclusive; x = no result given; [ ] = remark or other dose.
SMILES,PGC1a Ac signal,G6PC hep suppr,Hep PCK1 suppr,Hep PGC-1a down
Cc1sc(NC(=O)c2cccs2)nc1-c1ccccc1,80*,x,3.4,22
Cc1ccc2nsnc2c1S(=O)(=O)N(Cc1ccco1)Cc1cc2cccc(C)c2[nH]c1=O,-47,x,x,x
COc1ccc(N(C(=O)c2snc(C(N)=O)c2N)C(C(=O)NC2CCCCC2)c2ccc(C)o2)cc1 (stereo unspecified),62*,-14,-45,37
Cc1c(C(=O)Nc2ccc3c(c2)OCCO3)sc2nc(-c3ccccc3)cn12,62*,x,x,x
CCCCCC(=O)N1C[C@H](n2cc(-c3ccc(F)cc3)nn2)[C@@H](O)C[C@@H]1c1ccc(C)cc1,-67,x,x,x
O=[N+]([O-])c1c(NCCCO)cc(Sc2nc3ccccc3s2)c2nonc12,-58,x,x,x
c1cncc(CNc2ncnc3ccc(-c4ccoc4)cc23)c1,-55,x,x,x
Fc1cccc(-c2ccc([C@@H]3[C@@H]4CN(Cc5nccs5)C[C@H]3N4)cc2)c1,75*,x,x,x
Cc1ccccc1S(=O)(=O)N[C@@H]1CC[C@@H](CCn2cc(Cc3ccccc3)nn2)O[C@H]1CO,-61,x,x,x
C[C@@H]1CCCCO[C@H](CN(C)C(=O)Cc2ccccc2)[C@H](C)CN([C@@H](C)CO)C(=O)c2cc(N(C)C)ccc2O1,-54,x,x,x
Cc1ccc(C(=O)c2c[nH]c(C(=O)NCc3cccnc3)c2)cc1,75*,18,156,37
CCN1CC=C2C(C#N)=C(N)C(C#N)(C#N)[C@H](c3cccc(OC)c3OC)[C@H]2C1,-41,x,x,x
Cc1cc(NS(=O)(=O)c2ccc(NC(=O)COc3c(C)cc(Br)cc3C)cc2)no1,-85,x,x,x
CCCOc1ccc(C(=O)Nc2cccnc2)cc1,77*,-38,57,54
N#C/C(=C(/O)c1cc2ccccc2o1)c1nc2ccccc2s1,-44,x,x,x
O=C(Cc1ccccc1)Nc1nc(-c2ccc(F)c(F)c2)cs1,62*,70,59,83
Cc1ccc(S(=O)(=O)OCCC2=CC(=O)CCN2Cc2ccccc2)cc1,-63,x,x,x
CCCCn1c(SCC(=O)NCc2ccc3c(c2)OCO3)nnc1C(CC)N(C)C (stereo unspecified),-44,x,x,x
Cc1c(C(=O)NCCSCc2c(F)cccc2Cl)cnn1-c1ccc(Cl)cc1,u,-15,-13,-22
COc1ccc2nc3cc(Cl)ccc3c(Nc3cc(CN4CCCC4)c(O)c(CN4CCCC4)c3)c2n1,-72,x,x,x
O=C(Cc1ccccc1)Nc1ccc(NC(=O)c2cccs2)cc1,312*,43,3.3,42
CC(=O)Nc1cc(C(=O)OCc2cccc([N+](=O)[O-])c2)ccc1C,-49,x,x,x
COc1cc(C(=O)O)ccc1Cl,-48,x,x,x
Cc1nn(C)c(C)c1N1C(=O)c2cccc3c(Br)ccc(c23)C1=O,-78,x,x,x
C[C@@H]1CN([C@@H](C)CO)C(=O)Cc2cc(NC(=O)Cc3ccccc3)ccc2O[C@H]1CN(C)C(=O)Nc1ccccc1,-49,-3[23.5 µM],17[23.5 µM],32
SMILES,PGC1a Ac signal,G6PC hep suppr,Hep PCK1 suppr,Hep PGC-1a down
O=C(CCCn1c(=O)[nH]c2cc(Cl)ccc2c1=O)NCCC1=CCCCC1,73*,60,u,-24
CCS(=O)(=O)N[C@H]1C=C[C@H](CC(=O)N2CCCCC2)O[C@H]1CO,-43,x,x,x
COc1ccc(C(=O)NCCCSC)cc1OC1CCN(C(C)C)CC1,-44,x,x,x
CC1CN(c2oc(-c3cccs3)nc2C#N)CC(C)O1 (stereo unspecified),-49,x,x,x
C[C@@H]1CN([C@H](C)CO)C(=O)c2c(c3ccccc3n2C)-c2ccccc2CO[C@@H]1CN(C)C(=O)[C@H](C)c1ccccc1,133*,20,40,91
COC(=O)Nc1ccc(Oc2ccccc2)cc1,-46,x,x,x
CCN(CC(=O)NCc1ccc(Cl)cc1)C(=O)CSCC(=O)Nc1ccc(C)cc1,u,-12,34,60
O=S1(=O)CCC(N=Cc2ccc(-c3ccc(Cl)cc3)o2)C1 (stereo unspecified),-44,x,x,x
Cc1c(/C(O)=C2\C(=O)C(=O)N(CCCN(C)C)C2c2ccccc2)cnn1-c1ccccc1 (stereo unspecified),-82,x,x,x
CCOC(=O)C1(Cc2cccc(F)c2)CCN(Cc2c(C)nn(CC)c2C)CC1,-48,x,x,x
COc1ccc(N=C2C(=Nc3ccc(OC)cc3)N(c3ccc(OC)cc3)C(=S)N2C(=O)c2ccc(OC)cc2)cc1,-46,x,x,x
CCN(CC)S(=O)(=O)c1ccc(C(=O)Nc2cc(S(=O)(=O)N3CCOCC3)ccc2O)cc1,-46,x,x,x
CC(C)c1ccc(/C=N/n2nnnc2Nc2ccccc2)cc1,-46,x,x,x

# Screens as filed in PubChem.
